Source: PubChem (The Scripps Research Institute Molecular Screening Center)
Most compounds without a hit are left out; they make up all but 1.8% or so of the library.
DDE Tn6 FP inh: inhibitors of Tn6 peptide binding to human fibrin DD(E). Fibrin DD(E) TRITC-Tn6 fluorescence polarization displacement. inhibition, % at 8.3 µM. AID 720509. actives 0.21% (n = 370,000). P02675;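 active means inhibition above a per-campaign cutoff: mean of compounds within control limits plus 3 SD, cut at about 15% in these data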;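 further: 0% = median of all compound wells on the plate and 100% = blocking peptide control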
HTRA1 inh: inhibitors of human serine peptidase HTRA1 | Q92743 | recombinant HTRA1, FP-rhodamine activity-based probe, fluorescence polarization | inhibition, % at 5.96 µM | actives 0.5% (n = 340,000) | AID 504803; in the data active means inhibition above about 36%;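 further: 0% = enzyme with DMSO and 100% = wells lacking enzyme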
Target sequence (Q92743 whole entry, looked up): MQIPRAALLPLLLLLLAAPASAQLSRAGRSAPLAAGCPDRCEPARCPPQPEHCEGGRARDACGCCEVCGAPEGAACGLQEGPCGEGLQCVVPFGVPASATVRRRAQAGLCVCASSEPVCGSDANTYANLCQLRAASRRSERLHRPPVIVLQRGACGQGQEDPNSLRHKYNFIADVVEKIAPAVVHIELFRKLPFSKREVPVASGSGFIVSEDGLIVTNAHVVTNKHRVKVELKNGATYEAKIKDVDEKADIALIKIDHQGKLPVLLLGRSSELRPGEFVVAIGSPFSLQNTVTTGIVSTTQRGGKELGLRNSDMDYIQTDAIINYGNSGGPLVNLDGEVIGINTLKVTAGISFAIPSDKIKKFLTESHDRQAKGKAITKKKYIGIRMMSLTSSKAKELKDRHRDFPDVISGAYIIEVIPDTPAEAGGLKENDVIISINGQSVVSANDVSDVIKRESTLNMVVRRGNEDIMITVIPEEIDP
mABHD4 FP: inhibits mouse alpha/beta hydrolase domain 4; Q8VD66; purified mABHD4, FP-Rh probe fluorescence polarization; inhibition, % at 8.92 µM; actives 0.54% (n = 370,000); AID 720543;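 active means inhibition exceeding the mean over every tested compound plus 3 SD, cut at about 30% in these data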;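 further: 0% = plate median of compound wells and 100% = S159A mutant with DMSO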
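Test system: mABHD4 protein; Read-out basis: % inhibition; Incubation: 45 min + 60 min at 25 °C; Repeats: single replicate; Technique: fluorescence polarization with parallel and perpendicular emission, 525/598 nm; Compound: 8.92 µM, single dose; Benchmarks: full inhibition S159A mutant plus DMSO, zero as sample-well median.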
TCR CD3 inh: human TCR-CD3 binding inhibition | TAMRA-labeled TCR probe fluorescence, biochemical | inhibition, % at 9.4 µM | actives 0.37% (n = 360,000); in the data active means inhibition above about 19%;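 further: recombinant mutant TCR 2C K166C tagged with TAMRA read by polarization; 0% = receptor in buffer alone and 100% = receptor with positive control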
SIAE inh: blocks human sialic acid acetylesterase; actives 0.69% (n = 370,000); inhibition, % at 9.66 µM; SIAE FP-Rh probe binding, fluorescence polarization;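 active means inhibition above a cutoff: mean of compounds within the control limits plus 3 SD of those, cut at about 17% in these data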;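 further: 0% = plate median of compound wells and 100% = probe without SIAE protein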
Tn7 DDE FP: disrupts Tn7 cyclic peptide binding to fibrin D-Dimer-E complex; FP displacement of FITC-Tn7 peptide from fibrin DD(E); 0% = median of compound wells per plate; inhibition, % at 8.3 µM; actives 0.13% (n = 370,000);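 active means inhibition above the mean of compounds falling within the control limits plus 3 SD of them, cut at about 14% in these data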;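 further: 0% = plate median of compound wells and 100% = 10 µM Aha-Tn7 peptide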
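Test system: human clot-derived fibrin DD(E) complex / Quantity: 2 µM final DD(E) protein / Incubation: 10 min plus 3 h, room temperature / Measured by: fluorescence polarization / Benchmarks: high control of 10 µM Aha-Tn7 peptide / Replicates: singlicate testing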
DDE Tn6 FP ctr: counter-screen hit for Tn6 peptide-fibrin DD(E) binding disruption; shares compounds with DDE Tn6 FP inh; TRITC-Tn6 fluorescence polarization displacement; 0% = median of compound wells, not DMSO; inhibition, % at 8.3 µM; actives 2% (n = 680); AID 720621;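 active means inhibition above the mean of test compounds lying between the control limits plus 3 SD of those, cut at about 14% in these data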;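 further: 0% = median of compound wells and 100% = wells with Aha-Tn7 blocking peptide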
DDE Tn6 confirm: DD(E)-Tn6 binding inhibition, FP confirmation | inhibition, % at 8.3 µM | actives 10% (n = 680) | shares compounds with DDE Tn6 FP inh | FP displacement of TRITC-Tn6 peptide from DD(E); 0% = per-plate median of test wells | AID 720631;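 active means inhibition above the mean of compounds lying within the control limits plus 3 SD, cut at about 16% in these data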;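 further: 100% = high control wells holding a competing inhibitor peptide at 10 µM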
ABHD4 confirm: confirmation of mouse ABHD4 inhibitors | inhibition, % at 8.92 µM | shares compounds with mABHD4 FP | purified mABHD4, FP-Rh probe fluorescence polarization | actives 55% (n = 1,800);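 active means mean inhibition across replicates above the hit cutoff set in the primary screen, cut at about 30% in these data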;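 further: 0% = wild-type ABHD4 with DMSO and 100% = catalytically dead S159A mutant with DMSO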
SIAE inh conf: human SIAE inhibition, confirmation; shares compounds with SIAE inh; SIAE FP-Rh activity-based probe, fluorescence polarization; inhibition, % at 9.66 µM; actives 13% (n = 2,300);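 active means mean inhibition of the replicates above the hit cutoff set in the primary screen, cut at about 17% in these data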;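 further: 0% = SIAE with DMSO and probe and 100% = probe without SIAE; inhibitors lower polarization as more probe stays unbound to SIAE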
* = called active by the depositor; . = not tested or not shown; + = active, no number.

SMILES	DDE Tn6 FP inh	HTRA1 inh	mABHD4 FP	TCR CD3 inh	SIAE inh	Tn7 DDE FP	ABHD4 confirm	others
COC(=O)CC1(CC(=O)OC)C(=O)NC(=O)NC1=O	18*	2	0	10	1	-1	.	DDE Tn6 FP ctr=-5;DDE Tn6 confirm=-13
C=C1C(=O)C(C)=C2C(=O)N3Cc4[nH]c5ccccc5c4CC3(C(=O)OC)C12 (centres undefined)	8	.	-6	.	-11	1	.
C/C(=N\NC(=O)c1ccccc1O)c1c(O)n(C2CCCCC2)c(=O)[nH]c1=O	1	17	37*	15	-6	4	44*
CN(C)c1ccc(C=C2C(=O)NC(=O)NC2=O)cc1	-4	-1	1	-3	1	-5	.
Cc1cccc(-c2nc3ccc(C(=O)N4CCC5(CC4)OCCO5)cc3nc2-c2cccc(C)c2)c1	-12	-35	32*	2	-7	-1	48*
CCOC(=O)[C@]1(C#N)[C@@H]2C=CC(C(C)=O)=CN2[C@@H](C(N)=O)[C@@H]1c1ccsc1	-3	-5	19	-3	17*	1	.
O=c1[nH]c(O)c(N=Nc2cc([N+](=O)[O-])ccc2O)c(=O)[nH]1	6	-24	-8	-3	-35	3	.
COc1ccc(OC)c(N2Cc3ccccc3C2=N)c1	-7	6	-1	4	1	7	.
COC(=O)C1=C(c2ccc(OC(F)(F)F)cc2)C[C@@H]2CC[C@H]1N2C(=O)NCc1ccco1	-1	.	12	-3	7	-1	.
Cc1cccc(C(C)c2cnc[nH]2)c1C (centres undefined)	-6	.	-2	.	0	6	.
COc1cc(C(=S)N2CCOCC2)cc(OC)c1OC(=O)Cc1ccccc1	-2	-7	-3	7	19*	4	.	SIAE inh conf=5
C[C@]12CC[C@@H]3c4ccc(O)c(O)c4CC[C@H]3[C@@H]1CC[C@@H]2O	-5	28	30*	11	-7	2	19
O=C(c1ccco1)N1Cc2ccccc2-n2nncc2C1	9	6	10	-6	-1	2	.
C=CCN(CC=C)C(=O)CCN1CC1C (centres undefined)	-7	0	0	4	1	-6	.
O=C(N/N=C/c1c(O)n(C2CC2)c(=S)[nH]c1=O)c1ccccc1O	0	4	35*	11	-22	6	25
CC12CCC3C(CC=C4CC5(CCC43C)OCCO5)C1CCC2=O (centres undefined)	5	3	-3	4	3	-1	.
COc1ccc(CCNCc2c(OC)ccc3ccccc23)cc1	3	0	9	-7	7	4	.
O=C(CNCc1c(F)cccc1F)N1CCC2(CC1)OCCO2	-7	.	0	.	2	-2	.
O=C1CC(c2cccnc2)=NN1c1ccccc1	-4	4	4	7	28*	3	.	SIAE inh conf=-7
COc1cc(/C=C/c2nc3ccccc3c(=O)n2-c2ccc(O)cc2)ccc1O	0	0	39*	3	8	4	45*
COc1ccc2c(c1O)-c1c(OC)c(OC)cc3c1[C@H](C2)N(C)CC3	5	1	1	6	1	0	.
Cc1cc(OC(=O)c2cccs2)c2c3c(c(=O)oc2c1)CCCC3	-4	-4	-9	-8	1	-8	.
CN1C2CCC1CC(OC(c1ccccc1)c1ccc(Cl)cc1)C2 (centres undefined)	-1	.	4	-1	1	-4	.
CC1(O)CCC2C3CCC4=CC(=O)CCC4=C3C=CC21C (centres undefined)	-3	-4	-3	5	19*	2	.	SIAE inh conf=0
COC(=O)C(O)(c1ccc(NC(=O)c2cccs2)c(C)c1)C(F)(F)F (centres undefined)	-5	1	-10	-6	-4	4	.
SMILES	DDE Tn6 FP inh	HTRA1 inh	mABHD4 FP	TCR CD3 inh	SIAE inh	Tn7 DDE FP	ABHD4 confirm	others
COc1cc2c(cc1OC)C13CCN4CC5=CCOC6CC(=O)N2C1C6C5C3C4 (centres undefined) (tested in a mixture with another compound)	1	13	-3	1	0	-1	.
CCCNC1=C(C)C(=O)C2=C(C1=O)C(COC(N)=O)[C@]1(OC)C3NC3CN21 (some centres undefined)	-1	12	22	27*	10	-7	.
N#CC[N+]1(CCCNP2(=O)C=C(c3ccccc3)OC(c3ccccc3)=C2)CCOCC1	-7	3	-1	0	18*	9	.	SIAE inh conf=-4
CCCCCCn1c(O)c(C=Nc2ccccc2N2CCOCC2)c(=O)[nH]c1=S	-7	.	-1	2	0	-2	.
COC(=O)C1=C(c2ccc(OCc3ccccc3)cc2)C[C@@H]2CC[C@H]1N2C(=O)NCc1cccc(OC)c1	6	-37	31*	2	-11	5	35*
O=C1CC=C2C3CC4N(CCC45c4cc(O)c(O)cc4N1C25)CC3=CCBr (centres undefined)	-9	11	20	50*	4	-3	.
Cc1ccc2c(c1)[C@@H]1CN(C)CC[C@@H]1N2C(=O)Nc1cccc(C(F)(F)F)c1	17*	3	1	3	5	6	.	DDE Tn6 FP ctr=1;DDE Tn6 confirm=-2
COc1cc(/C=C2\C(=O)NC(=O)N(c3ccccc3)C2=O)c([N+](=O)[O-])cc1OC	3	1	23	3	8	1	.
O=P(Oc1ccccc1)(Oc1ccccc1)C(O)c1ccc(Cl)cc1 (centres undefined)	-4	-8	32*	3	1	0	16
CCN1/C(=C/C=C/C2=[N+](CC)c3ccccc3C2(C)C)C(C)(C)c2ccccc21	+	-288	+	-83	+	-92	+	DDE Tn6 FP ctr=-132;DDE Tn6 confirm=93*;SIAE inh conf=+
O=C1c2ccccc2C(=O)N1Cc1nc2ccccc2c(=O)n1-c1ccc(Br)cn1	1	5	0	-1	-7	-4	.
